From ChEMBL document CHEMBL1143171, “Structure-activity studies on 1,3-dioxane-2-carboxylic acid derivatives, a novel class of subtype-selective peroxisome proliferator-activated receptor alpha (PPARalpha) agonists” (Bioorg Med Chem, 2008)

Columns and labels:
[1] = biological target: T1, Peroxisome proliferator-activated receptor delta (Homo sapiens) (UniProt Q03181); test: Agonist activity at human PPARdelta expressed in CV1 cells at 10 uM by transactivation assay; assay type: functional, cell-based; conditions: CV-1
T1 sequence (whole entry): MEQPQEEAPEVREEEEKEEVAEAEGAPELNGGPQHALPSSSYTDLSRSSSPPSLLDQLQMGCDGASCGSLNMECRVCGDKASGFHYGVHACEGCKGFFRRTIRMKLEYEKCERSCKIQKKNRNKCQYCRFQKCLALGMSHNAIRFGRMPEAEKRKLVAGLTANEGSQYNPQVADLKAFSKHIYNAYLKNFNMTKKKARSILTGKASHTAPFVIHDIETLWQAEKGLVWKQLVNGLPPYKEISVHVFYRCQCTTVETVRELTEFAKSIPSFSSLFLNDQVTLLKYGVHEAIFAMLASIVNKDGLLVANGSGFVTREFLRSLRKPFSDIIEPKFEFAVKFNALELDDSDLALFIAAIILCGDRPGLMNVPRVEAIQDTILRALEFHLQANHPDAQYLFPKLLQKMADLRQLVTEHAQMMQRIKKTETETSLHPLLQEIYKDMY
Procedure, shortened: (§1)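 Human full-length PPAR subtype (pSG5) cotransfected into CV-1 cells with a PPRE (rat acyl-CoA oxidase, ×3)–TK firefly luciferase reporter and a Renilla TK control. Cells were cultured in DMEM/10% FBS at 37 °C under 5% CO2, then exposed to compound at 10 µM (0.1% DMSO final) for 48 h. The dual-luciferase read-out is given as a percentage of the positive control's maximum activity (n = 2).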

[2] = biological target: T2, Peroxisome proliferator-activated receptor alpha (Homo sapiens, UniProt Q07869); test: Agonist activity at human PPARalpha expressed in CV1 cells by transactivation assay; assay type: functional, cell-based, CV-1
T2 sequence (Q07869 whole entry): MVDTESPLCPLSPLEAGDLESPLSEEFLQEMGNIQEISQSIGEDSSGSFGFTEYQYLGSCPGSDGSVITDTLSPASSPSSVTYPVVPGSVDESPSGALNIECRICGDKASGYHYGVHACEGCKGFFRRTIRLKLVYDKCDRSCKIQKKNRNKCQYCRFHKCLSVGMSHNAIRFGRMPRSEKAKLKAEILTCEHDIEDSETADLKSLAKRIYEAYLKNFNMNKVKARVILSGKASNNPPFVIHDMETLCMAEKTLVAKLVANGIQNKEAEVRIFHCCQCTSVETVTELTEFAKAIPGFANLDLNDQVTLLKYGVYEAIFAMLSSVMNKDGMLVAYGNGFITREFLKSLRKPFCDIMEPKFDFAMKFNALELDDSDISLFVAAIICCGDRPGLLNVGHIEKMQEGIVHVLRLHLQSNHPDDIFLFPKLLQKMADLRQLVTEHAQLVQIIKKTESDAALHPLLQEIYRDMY

[3] = biological target: T3, Peroxisome proliferator-activated receptor gamma (Homo sapiens) (UniProt P37231); test: Agonist activity at human PPARgamma expressed in CV1 cells at 10 uM by transactivation assay; assay type: functional, cell-based; conditions: CV-1; procedure, shortened: as §1
T3 sequence (whole entry): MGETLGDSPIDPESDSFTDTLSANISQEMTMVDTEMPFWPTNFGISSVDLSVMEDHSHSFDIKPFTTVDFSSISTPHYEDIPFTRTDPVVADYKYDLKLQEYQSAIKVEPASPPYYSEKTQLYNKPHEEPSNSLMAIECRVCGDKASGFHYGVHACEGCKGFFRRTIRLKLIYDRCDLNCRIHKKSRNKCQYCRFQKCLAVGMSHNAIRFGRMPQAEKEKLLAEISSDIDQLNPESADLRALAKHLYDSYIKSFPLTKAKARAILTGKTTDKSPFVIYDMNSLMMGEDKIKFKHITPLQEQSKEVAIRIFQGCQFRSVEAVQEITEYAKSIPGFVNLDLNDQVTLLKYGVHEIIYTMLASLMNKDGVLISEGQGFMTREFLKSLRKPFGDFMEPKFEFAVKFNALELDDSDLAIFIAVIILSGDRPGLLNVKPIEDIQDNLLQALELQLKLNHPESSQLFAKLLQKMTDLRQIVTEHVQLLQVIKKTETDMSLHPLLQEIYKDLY

Mus musculus [4] = test: Hypolipidemic effect on diabetic KK-Ay mouse assessed as increase in plasma HDL cholesterol level at 1 mg/kg/day, po after 4 days; assay type: functional
Procedure, shortened: (§2)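 Male KK-Ay mice, 10 weeks old and fed chow ad libitum, were dosed orally once daily for 4 days (n = 5) with suspensions in 0.5% methylcellulose. On the day after the last dose, nonfasted tail-vein plasma was assayed enzymatically for TG and glucose. Vena cava plasma taken under pentobarbital had lipoprotein cholesterol measured by HPLC with on-line enzymatic detection. Values are % change of the group mean from vehicle controls.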

Mus musculus [5] = test: Hypolipidemic effect on diabetic KK-Ay mouse assessed as reduction of plasma triglyceride level at 1 mg/kg/day, po after 4 days; assay type: functional; design: scale not given: the % may be the effect or the level left; procedure, shortened: as §2
Mus musculus [6] = test: Hypolipidemic effect on diabetic KK-Ay mouse assessed as reduction of plasma VLDL cholesterol level at 1 mg/kg/day, po after 4 days; assay type: functional; design: scale not given: the % may be the effect or the level left; procedure, shortened: as §2
[7] = biological target: T4, Peroxisome proliferator-activated receptor gamma (Mus musculus) (UniProt P37238); test: Agonist activity at mouse PPARgamma expressed in CV1 cells at 10 uM by transactivation assay; assay type: functional, cell-based; conditions: CV-1
T4 sequence (whole entry): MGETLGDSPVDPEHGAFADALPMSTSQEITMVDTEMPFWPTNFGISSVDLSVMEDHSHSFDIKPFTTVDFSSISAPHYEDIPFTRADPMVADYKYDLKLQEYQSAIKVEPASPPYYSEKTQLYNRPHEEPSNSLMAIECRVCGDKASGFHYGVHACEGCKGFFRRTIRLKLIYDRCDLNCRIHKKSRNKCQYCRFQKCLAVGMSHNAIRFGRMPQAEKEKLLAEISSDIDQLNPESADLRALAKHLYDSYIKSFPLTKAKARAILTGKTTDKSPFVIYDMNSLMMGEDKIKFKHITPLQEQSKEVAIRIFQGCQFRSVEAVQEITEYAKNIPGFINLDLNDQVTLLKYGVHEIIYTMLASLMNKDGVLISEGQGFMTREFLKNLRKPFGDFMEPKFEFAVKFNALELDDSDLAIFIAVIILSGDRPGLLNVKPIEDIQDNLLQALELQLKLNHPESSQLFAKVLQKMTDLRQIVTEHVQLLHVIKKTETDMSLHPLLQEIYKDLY

Mus musculus [8] = test: Hypoglycemic effect on diabetic KK-Ay mouse assessed as reduction of plasma glucose level at 1 mg/kg/day, po after 4 days; assay type: functional; design: scale not given: the % may be the effect or the level left; procedure, shortened: as §2
[9] = biological target: T5, Peroxisome proliferator-activated receptor alpha (Mus musculus, UniProt P23204); test: Agonist activity at mouse PPARalpha expressed in CV1 cells by transactivation assay; assay type: functional, cell-based, CV-1
T5 sequence (P23204 whole entry): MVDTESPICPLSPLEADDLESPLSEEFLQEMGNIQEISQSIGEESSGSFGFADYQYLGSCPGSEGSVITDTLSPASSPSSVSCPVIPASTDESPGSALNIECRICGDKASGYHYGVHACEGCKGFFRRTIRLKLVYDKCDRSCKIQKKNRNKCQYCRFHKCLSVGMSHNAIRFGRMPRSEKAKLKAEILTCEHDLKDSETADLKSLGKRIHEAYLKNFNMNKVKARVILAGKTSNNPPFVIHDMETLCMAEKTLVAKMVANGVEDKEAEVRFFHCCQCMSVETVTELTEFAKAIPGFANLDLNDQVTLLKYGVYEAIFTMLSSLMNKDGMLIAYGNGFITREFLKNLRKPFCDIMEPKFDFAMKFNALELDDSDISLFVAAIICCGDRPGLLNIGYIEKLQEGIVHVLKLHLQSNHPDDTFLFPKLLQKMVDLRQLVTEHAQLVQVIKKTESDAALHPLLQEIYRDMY

[10] = biological target: T6, Peroxisome proliferator-activated receptor gamma (Homo sapiens, UniProt P37231); test: Agonist activity at human PPARgamma expressed in CV1 cells by transactivation assay; assay type: functional, cell-based, CV-1
T6 sequence (P37231 whole entry): T3 sequence (whole entry)

[11] = Selectivity for mouse PPARalpha over human PPARalpha
[12] = biological target: T7, Peroxisome proliferator-activated receptor gamma (Mus musculus, UniProt P37238); test: Agonist activity at mouse PPARgamma expressed in CV1 cells by transactivation assay; assay type: functional, cell-based, CV-1
T7 sequence (P37238 whole entry): T4 sequence (whole entry)

Homo sapiens = organism: Homo sapiens; test: Selectivity for human PPARalpha over human PPARgamma
[13] = biological target: T8, Peroxisome proliferator-activated receptor delta (Homo sapiens, UniProt Q03181); test: Agonist activity at human PPARdelta expressed in CV1 cells by transactivation assay; assay type: functional, cell-based, CV-1
T8 sequence (Q03181 whole entry): T1 sequence (whole entry)

[14] = biological target: T9, Peroxisome proliferator-activated receptor alpha (Homo sapiens) (UniProt Q07869); test: Agonist activity at human PPARalpha expressed in CV1 cells at 10 uM by transactivation assay; assay type: functional, cell-based; conditions: CV-1; procedure, shortened: as §1
T9 sequence (whole entry): T2 sequence (Q07869 whole entry)

Mus musculus [15] = test: Hypolipidemic effect on diabetic KK-Ay mouse assessed as reduction of plasma triglyceride level at 300 mg/kg/day, po after 4 days; assay type: functional; design: scale not given: the % may be the effect or the level left; procedure, shortened: as §2
Mus musculus [16] = test: Hypolipidemic effect on diabetic KK-Ay mouse assessed as reduction of plasma VLDL cholesterol level at 300 mg/kg/day, po after 4 days; assay type: functional; design: scale not given: the % may be the effect or the level left; procedure, shortened: as §2
Mus musculus [17] = test: Hypoglycemic effect on diabetic KK-Ay mouse assessed as reduction of plasma glucose level at 300 mg/kg/day, po after 4 days; assay type: functional; design: scale not given: the % may be the effect or the level left; procedure, shortened: as §2
Mus musculus [18] = test: Hypolipidemic effect on diabetic KK-Ay mouse assessed as increase in plasma HDL cholesterol level at 300 mg/kg/day, po after 4 days; assay type: functional; procedure, shortened: as §2

Row | SMILES | Activity [1] [%] | EC50 [2] [nM] | Activity [3] [%] | EC50 [10] [nM] | further results
1 | Cc1ccc(-c2nc(CCCC[C@H]3CO[C@@](C)(C(=O)O)OC3)c(C)o2)c(C)c1 | 16 | 30 | 35 |  | 
2 | Cc1oc(-c2ccccc2)nc1CCCC[C@H]1CO[C@@](C)(C(=O)O)OC1 | 0 | 300 |  | 100000 | Activity (Mus musculus [4]): 36%; Activity (Mus musculus [5]): -46%; Activity (Mus musculus [6]): -29%; Activity [7]: 11%; Activity (Mus musculus [8]): -12%; EC50 [9]: 1000 nM
3 | Cc1ccc(-c2nc(CCCC[C@H]3CO[C@@](C)(C(=O)O)OC3)c(C)s2)cc1 | 0 | 300 | 25 |  | 
4 | Cc1oc(-c2ccc(C(F)(F)F)cc2)nc1CCCC[C@H]1CO[C@@](C)(C(=O)O)OC1 | 34 | 30 | 41 |  | 
5 | Cc1ccc(-c2nc(CCCC[C@H]3CO[C@@](C)(C(=O)O)OC3)c(C)o2)cc1F | 25 | 10 | 45 |  | Selectivity ratio [11]: 10; Activity (Mus musculus [4]): 21%; Activity (Mus musculus [5]): -53%; Activity (Mus musculus [6]): -63%; Activity (Mus musculus [8]): -12%; EC50 [9]: 100 nM; EC50 [12]: 10000 nM
6 | CCc1ccc(-c2nc(CCCC[C@H]3CO[C@@](C)(C(=O)O)OC3)c(C)o2)cc1 | 0 | 10 |  | 3000 | Selectivity ratio (Homo sapiens): 300
7 | Cc1ccc(-c2nc(CCCC[C@H]3CO[C@@](C)(C(=O)O)OC3)c(C(F)(F)F)o2)cc1 | 24 | 300 |  | 3000 | 
8 | Cc1oc(-c2ccc(Cl)cc2)nc1CCCC[C@H]1CO[C@@](C)(C(=O)O)OC1 | 9 | 30 | 21 |  | 
9 | Cc1ccc(-c2nc(CCCC[C@H]3CO[C@@](C)(C(=O)O)OC3)c(C)o2)cc1 | 7 |  | 31 | 9600 | EC50 [13]: > 100000 nM; Activity (Mus musculus [4]): 34%; Activity (Mus musculus [5]): -71%; Activity (Mus musculus [6]): -50%; Activity [7]: 45%; Activity (Mus musculus [8]): -21%; EC50 [9]: 30 nM
10 | CCc1oc(-c2ccc(C)cc2)nc1CCCC[C@H]1CO[C@@](C)(C(=O)O)OC1 | 3 | 30 |  | 10000 | 
11 | Cc1ccc(-c2nc(CCCC[C@H]3CO[C@@](C)(C(=O)O)OC3)c(C)o2)cc1C | 0 | 3 | 42 |  | Selectivity ratio [11]: 10; Activity (Mus musculus [4]): 21%; Activity (Mus musculus [5]): -89%; Activity (Mus musculus [6]): -92%; Activity [7]: 42%; Activity (Mus musculus [8]): -32%; EC50 [9]: 30 nM
12 | CC(C)(Oc1ccc(CCNC(=O)c2ccc(Cl)cc2)cc1)C(=O)O [BEZAFIBRATE] |  |  |  | 3000 | EC50 [13]: 30000 nM
13 | Cc1ccccc1-c1nc(CCCC[C@H]2CO[C@@](C)(C(=O)O)OC2)c(C)o1 | 5 | 300 | 23 |  | 
14 | Cc1cccc(-c2nc(CCCC[C@H]3CO[C@@](C)(C(=O)O)OC3)c(C)o2)c1 | 16 | 30 | 34 |  | 
15 | Cc1ccc(-c2nc(CCCC[C@H]3CO[C@@](C)(C(=O)O)OC3)c(C)n2C)cc1 | 0 |  | 0 |  | Activity [14]: 6%
16 | COc1ccc(-c2nc(CCCC[C@H]3CO[C@@](C)(C(=O)O)OC3)c(C)o2)cc1 | 20 | 30 | 18 |  | 
17 | CC(C)(Oc1ccc(C(=O)c2ccc(Cl)cc2)cc1)C(=O)O [FENOFIBRIC ACID] |  | > 100000 |  |  | EC50 [13]: > 100000 nM; Activity (Mus musculus [15]): -40%; Activity (Mus musculus [16]): -31%; Activity (Mus musculus [17]): -25%; Activity (Mus musculus [18]): 17%
